{"source": "ChEMBL document CHEMBL3616437", "about": "“Thiazole compounds with activity against Cryptococcus gattii and Cryptococcus neoformans in vitro” (Eur J Med Chem, 2015)", "key": {"Cryptococcus neoformans [1]": {"tested_on": "Cryptococcus neoformans", "experiment": "Antifungal activity against Cryptococcus neoformans ATCC 24067 after 48 to 72 hrs by broth microdilution method", "assay_type": "functional", "procedure,_shortened": "(§1)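 CLSI M27-A3 broth microdilution. Isolates subcultured twice on SDA, 48 h at 35°C. Saline suspension adjusted to 70% transmittance at 530 nm, then diluted to 1-5 x10^3 cells/mL in RPMI with L-glutamine, 0.165 M MOPS, pH 7.0. Compounds in DMSO, tested at […]. 35°C for 48-72 h. MIC read visually as the lowest concentration giving an optically clear well.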"}, "Vero": {"tested_on": "Vero", "experiment": "Cytotoxicity against African green monkey Vero cells assessed as cell viability measured after 48 hrs by MTT assay", "assay_type": "cell-based", "conditions": "Chlorocebus sabaeus", "procedure,_shortened": "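VERO cells in D-MEM with 5% FBS, used up to 20 passages. Seeded 1 x 10^4 cells/well, pre-incubated 24 h at 37°C. Exposed 48 h at 37°C, 5% CO2, to eight nonserial dilutions from 100 to 0.0128 µM, with 0.5% DMSO control. MTT reduction read-out, corrected for background and blank. IC50 reported as median with 95% CI. Triplicate, two independent experiments.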"}, "[2]": {"experiment": "Cytotoxicity against C57BL/6 mouse peritoneal macrophages assessed as cell viability measured after 48 hrs by MTT assay", "assay_type": "cell-based", "conditions": "C57BL/6, Peritoneal macrophage cell", "procedure,_shortened": "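Thioglycollate-elicited peritoneal macrophages from male C57BL/6 mice, 6–8 weeks old, in RPMI with 10% FBS. Seeded 1 x 10^5 cells/well, pre-incubated 24 h at 37°C. Exposed 48 h at 37°C, 5% CO2, to eight nonserial dilutions from 100 to 0.0128 µM, with 0.5% DMSO control. MTT read-out, % inhibition versus DMSO control. IC50 reported as median with 95% CI. Triplicate, two independent experiments.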"}, "[3]": {"experiment": "Selectivity index, ratio of IC50 for African green monkey Vero cells to MIC for Cryptococcus neoformans ATCC 24067", "assay_type": "toxicity, cell-based"}, "[4]": {"experiment": "Selectivity index, ratio of IC50 for C57BL/6 mouse peritoneal macrophages to MIC for Cryptococcus neoformans ATCC 24067", "procedure,_shortened": "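SI = IC50/MIC. Thioglycollate-elicited peritoneal macrophages from C57BL/6 mice are seeded at 1 x 10^5/well. They are exposed for 48 h at 37°C to eight concentrations from 100 to 0.0128 µM. Viability read by MTT versus 0.5% DMSO control, triplicate in two experiments.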"}, "[5]": {"tested_on": "Cryptococcus bacillisporus", "experiment": "Antifungal activity against Cryptococcus gattii ATCC 32608 after 48 to 72 hrs by broth microdilution method", "assay_type": "functional", "procedure,_shortened": "(§2)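 CLSI M27-A3 broth microdilution in RPMI with L-glutamine, buffered to pH 7.0 with 0.165 M MOPS. Colonies grown twice on SDA, 48 h at 35°C. Inoculum set to 70% transmittance at 530 nm, then diluted to 1-5 x10^3 cells/mL. Test agents dissolved in DMSO, serially diluted, tested at 0.1 to 62.5 µM. Plates held at 35°C for 48-72 h. MIC is the lowest concentration giving an optically clear well, read visually against drug-free growth controls.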"}, "[6]": {"tested_on": "Cryptococcus gattii species complex", "experiment": "Antifungal activity against Cryptococcus gattii 23/10993 after 48 to 72 hrs by broth microdilution method", "assay_type": "functional, Cryptococcus bacillisporus", "procedure,_shortened": "as §2"}, "[7]": {"tested_on": "Cryptococcus gattii species complex", "experiment": "Antifungal activity against Cryptococcus gattii L28/02 after 48 to 72 hrs by broth microdilution method", "assay_type": "functional, Cryptococcus bacillisporus", "procedure,_shortened": "as §2"}, "[8]": {"tested_on": "Cryptococcus gattii species complex", "experiment": "Antifungal activity against Cryptococcus gattii 547/OTTI-97-PI-10 after 48 to 72 hrs by broth microdilution method", "assay_type": "functional, Cryptococcus bacillisporus", "procedure,_shortened": "as §2"}, "[9]": {"tested_on": "Cryptococcus gattii species complex", "experiment": "Antifungal activity against Cryptococcus gattii 135L/03 after 48 to 72 hrs by broth microdilution method", "assay_type": "functional, Cryptococcus bacillisporus", "procedure,_shortened": "as §2"}, "[10]": {"tested_on": "Cryptococcus gattii species complex", "experiment": "Antifungal activity against Cryptococcus gattii 196L/03 after 48 to 72 hrs by broth microdilution method", "assay_type": "functional, Cryptococcus bacillisporus", "procedure,_shortened": "as §2"}, "[11]": {"tested_on": "Cryptococcus gattii species complex", "experiment": "Antifungal activity against Cryptococcus gattii L27/01 after 48 to 72 hrs by broth microdilution method", "assay_type": "functional, Cryptococcus bacillisporus", "procedure,_shortened": "as §2"}, "[12]": {"tested_on": "Cryptococcus gattii species complex", "experiment": "Antifungal activity against Cryptococcus gattii ICB181 after 48 to 72 hrs by broth microdilution method", "assay_type": "functional, Cryptococcus bacillisporus", "procedure,_shortened": "as §2"}, "[13]": {"tested_on": "Cryptococcus gattii species complex", "experiment": "Antifungal activity against Cryptococcus gattii L24/01 after 48 to 72 hrs by broth microdilution method", "assay_type": "functional, Cryptococcus bacillisporus", "procedure,_shortened": "as §2"}, "[14]": {"tested_on": "Cryptococcus gattii species complex", "experiment": "Antifungal activity against Cryptococcus gattii LMM818 after 48 to 72 hrs by broth microdilution method", "assay_type": "functional, Cryptococcus bacillisporus", "procedure,_shortened": "as §2"}, "[15]": {"tested_on": "Cryptococcus gattii species complex", "experiment": "Antifungal activity against Cryptococcus gattii 1913ER after 48 to 72 hrs by broth microdilution method", "assay_type": "functional, Cryptococcus bacillisporus", "procedure,_shortened": "as §2"}, "Cryptococcus neoformans [16]": {"tested_on": "Cryptococcus neoformans", "experiment": "Antifungal activity against Cryptococcus neoformans ATCC 28957 after 48 to 72 hrs by broth microdilution method", "assay_type": "functional", "procedure,_shortened": "as §1"}, "Cryptococcus neoformans [17]": {"tested_on": "Cryptococcus neoformans", "experiment": "Antifungal activity against Cryptococcus neoformans ATCC 62066 after 48 to 72 hrs by broth microdilution method", "assay_type": "functional"}, "Cryptococcus neoformans [18]": {"tested_on": "Cryptococcus neoformans", "experiment": "Antifungal activity against Cryptococcus neoformans CN31 after 48 to 72 hrs by broth microdilution method", "assay_type": "functional", "procedure,_shortened": "as §1"}, "Cryptococcus neoformans [19]": {"tested_on": "Cryptococcus neoformans", "experiment": "Antifungal activity against Cryptococcus neoformans 96806 after 48 to 72 hrs by broth microdilution method", "assay_type": "functional", "procedure,_shortened": "as §1"}, "Cryptococcus neoformans [20]": {"tested_on": "Cryptococcus neoformans", "experiment": "Antifungal activity against Cryptococcus neoformans 5396 after 48 to 72 hrs by broth microdilution method", "assay_type": "functional", "procedure,_shortened": "as §1"}, "Cryptococcus neoformans [21]": {"tested_on": "Cryptococcus neoformans", "experiment": "Antifungal activity against Cryptococcus neoformans LMM820 after 48 to 72 hrs by broth microdilution method", "assay_type": "functional", "procedure,_shortened": "as §1"}, "Cryptococcus neoformans [22]": {"tested_on": "Cryptococcus neoformans", "experiment": "Antifungal activity against Cryptococcus neoformans F10 after 48 to 72 hrs by broth microdilution method", "assay_type": "functional", "procedure,_shortened": "as §1"}, "Cryptococcus neoformans [23]": {"tested_on": "Cryptococcus neoformans", "experiment": "Antifungal activity against Cryptococcus neoformans 28JF after 48 to 72 hrs by broth microdilution method", "assay_type": "functional", "procedure,_shortened": "as §1"}, "Cryptococcus neoformans [24]": {"tested_on": "Cryptococcus neoformans", "experiment": "Antifungal activity against Cryptococcus neoformans VM-MCMMPI after 48 to 72 hrs by broth microdilution method", "assay_type": "functional", "procedure,_shortened": "as §1"}, "Cryptococcus neoformans [25]": {"tested_on": "Cryptococcus neoformans", "experiment": "Antifungal activity against Cryptococcus neoformans 27JF after 48 to 72 hrs by broth microdilution method", "assay_type": "functional", "procedure,_shortened": "as §1"}, "Cryptococcus neoformans [26]": {"tested_on": "Cryptococcus neoformans", "experiment": "Antifungal activity against Cryptococcus neoformans WP after 48 to 72 hrs by broth microdilution method", "assay_type": "functional", "procedure,_shortened": "as §1"}}, "data": [{"smiles": "C[C@@H]1[C@H](O)[C@@H](C)/C=C/C=C/C=C/C=C/C=C/C=C/C=C/[C@H](O[C@@H]2O[C@H](C)[C@@H](O)[C@H](N)[C@@H]2O)C[C@@H]2O[C@](O)(C[C@@H](O)C[C@@H](O)[C@H](O)CC[C@@H](O)C[C@@H](O)CC(=O)O[C@H]1C)C[C@H](O)[C@H]2C(=O)O", "note": "[AMPHOTERICIN B]", "values": [{"measurement": "MIC", "setting": "Cryptococcus neoformans [1]", "result": 0.09, "unit": "µM"}, {"measurement": "IC50", "setting": "Vero", "result": "> 100", "unit": "µM"}, {"measurement": "IC50", "setting": "[2]", "result": 53.4, "unit": "µM"}, {"measurement": "selectivity ratio", "setting": "[3]", "result": 206}, {"measurement": "Ratio", "setting": "[4]", "result": 109.81}, {"measurement": "MFC", "setting": "[5]", "result": 0.9, "unit": "µM"}, {"measurement": "MIC", "setting": "[5]", "result": 0.14, "unit": "µM"}, {"measurement": "MFC", "setting": "[6]", "result": 0.1, "unit": "µM"}, {"measurement": "MIC", "setting": "[6]", "result": 0.08, "unit": "µM"}, {"measurement": "MFC", "setting": "[7]", "result": 0.1, "unit": "µM"}, {"measurement": "MIC", "setting": "[7]", "result": 0.08, "unit": "µM"}, {"measurement": "MFC", "setting": "[8]", "result": 0.1, "unit": "µM"}, {"measurement": "MIC", "setting": "[8]", "result": 0.04, "unit": "µM"}, {"measurement": "MFC", "setting": "[9]", "result": 0.5, "unit": "µM"}, {"measurement": "MIC", "setting": "[9]", "result": 0.14, "unit": "µM"}, {"measurement": "MFC", "setting": "[10]", "result": 0.2, "unit": "µM"}, {"measurement": "MIC", "setting": "[10]", "result": 0.04, "unit": "µM"}, {"measurement": "MFC", "setting": "[11]", "result": 0.1, "unit": "µM"}, {"measurement": "MIC", "setting": "[11]", "result": 0.08, "unit": "µM"}, {"measurement": "MFC", "setting": "[12]", "result": 0.9, "unit": "µM"}, {"measurement": "MIC", "setting": "[12]", "result": 0.12, "unit": "µM"}, {"measurement": "MFC", "setting": "[13]", "result": 0.1, "unit": "µM"}, {"measurement": "MIC", "setting": "[13]", "result": 0.04, "unit": "µM"}, {"measurement": "MFC", "setting": "[14]", "result": 0.2, "unit": "µM"}, {"measurement": "MIC", "setting": "[14]", "result": 0.14, "unit": "µM"}, {"measurement": "MFC", "setting": "[15]", "result": 0.1, "unit": "µM"}, {"measurement": "MIC", "setting": "[15]", "result": 0.08, "unit": "µM"}, {"measurement": "MFC", "setting": "Cryptococcus neoformans [16]", "result": 0.22, "unit": "µM"}, {"measurement": "MIC", "setting": "Cryptococcus neoformans [16]", "result": 0.04, "unit": "µM"}, {"measurement": "MFC", "setting": "Cryptococcus neoformans [17]", "result": 0.22, "unit": "µM"}, {"measurement": "MIC", "setting": "Cryptococcus neoformans [17]", "result": 0.03, "unit": "µM"}, {"measurement": "MFC", "setting": "Cryptococcus neoformans [18]", "result": 0.45, "unit": "µM"}, {"measurement": "MIC", "setting": "Cryptococcus neoformans [18]", "result": 0.08, "unit": "µM"}, {"measurement": "MFC", "setting": "Cryptococcus neoformans [19]", "result": 0.45, "unit": "µM"}, {"measurement": "MIC", "setting": "Cryptococcus neoformans [19]", "result": 0.09, "unit": "µM"}, {"measurement": "MFC", "setting": "Cryptococcus neoformans [20]", "result": 0.11, "unit": "µM"}, {"measurement": "MIC", "setting": "Cryptococcus neoformans [20]", "result": 0.06, "unit": "µM"}, {"measurement": "MFC", "setting": "Cryptococcus neoformans [21]", "result": 0.22, "unit": "µM"}, {"measurement": "MIC", "setting": "Cryptococcus neoformans [21]", "result": 0.06, "unit": "µM"}, {"measurement": "MFC", "setting": "Cryptococcus neoformans [22]", "result": 0.11, "unit": "µM"}, {"measurement": "MIC", "setting": "Cryptococcus neoformans [22]", "result": 0.06, "unit": "µM"}, {"measurement": "MFC", "setting": "Cryptococcus neoformans [23]", "result": 0.22, "unit": "µM"}, {"measurement": "MIC", "setting": "Cryptococcus neoformans [23]", "result": 0.11, "unit": "µM"}, {"measurement": "MFC", "setting": "Cryptococcus neoformans [24]", "result": 0.22, "unit": "µM"}, {"measurement": "MIC", "setting": "Cryptococcus neoformans [24]", "result": 0.07, "unit": "µM"}, {"measurement": "MFC", "setting": "Cryptococcus neoformans [25]", "result": 0.45, "unit": "µM"}, {"measurement": "MIC", "setting": "Cryptococcus neoformans [25]", "result": 0.07, "unit": "µM"}, {"measurement": "MFC", "setting": "Cryptococcus neoformans [26]", "result": 0.22, "unit": "µM"}, {"measurement": "MIC", "setting": "Cryptococcus neoformans [26]", "result": 0.09, "unit": "µM"}]}]}
